Data from ChEMBL document CHEMBL3751743, “Synthesis and anti-cancer screening of novel heterocyclic-(2H)-1,2,3-triazoles as potential anti-cancer agents” (Medchemcomm, 2015).

Columns and labels:
SR = test: Cytotoxicity against human SR cells after 48 hrs by SRB assay; type: functional
How it was run: (§1)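 NCI-60 five-dose screen: compounds dissolved in DMSO/H2O, tested at five 10-fold dilutions (10^-4 to 10^-8 M) for 48 h. Growth measured by sulforhodamine B optical density at time zero and after 48 h drug or vehicle exposure. Percentage growth calculated relative to control. GI50 is the molar concentration giving 50% reduction in net cell growth versus day-0 cell numbers.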

[1] = Cytotoxicity against human DU145 cells after 48 hrs by SRB assay; type: functional; details: DU-145, 48 h; how it was run: as §1
U-251 = test: Cytotoxicity against human U251 cells after 48 hrs by SRB assay; type: functional; details: U-251, 48 h
How it was run: (§2)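 NCI-60 five-dose screen. Compounds dissolved in DMSO/H2O and tested at five 10-fold dilutions (10^-4 to 10^-8 M) for 48 h. Growth read by sulforhodamine B optical density at time zero and after 48 h of exposure to compound or vehicle. Percent growth calculated against control. GI50 is the molar concentration giving 50% reduction in net cell growth relative to cell number on day 0.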

MDA-MB-435 = test: Cytotoxicity against human MDA-MB-435 cells after 48 hrs by SRB assay; type: functional; details: MDA-MB-435, 48 h; how it was run: as §1
SK-MEL-28 = test: Cytotoxicity against human SK-MEL-28 cells after 48 hrs by SRB assay; type: functional; details: SK-MEL-28, 48 h; how it was run: as §1
[2] = Cytotoxicity against human PC3 cells after 48 hrs by SRB assay; type: functional; details: PC-3, 48 h; how it was run: as §1
[3] = Cytotoxicity against human COLO205 cells after 48 hrs by SRB assay; type: functional; details: COLO 205, 48 h; how it was run: as §1
CCRF-CEM = test: Cytotoxicity against human CCRF-CEM cells after 48 hrs by SRB assay; type: functional; how it was run: as §1
HT-29 = test: Cytotoxicity against human HT-29 cells after 48 hrs by SRB assay; type: functional; details: HT-29, 48 h; how it was run: as §1
[4] = Cytotoxicity against human HL-60(TB) cells after 48 hrs by SRB assay; type: functional; details: HL-60, 48 h; how it was run: as §1
K562 = test: Cytotoxicity against human K562 cells after 48 hrs by SRB assay; type: functional; details: K562, 48 h; how it was run: as §1
NCI-H522 = test: Cytotoxicity against human NCI-H522 cells after 48 hrs by SRB assay; type: functional; details: NCI-H522, 48 h; how it was run: as §1
SK-MEL-2 = test: Cytotoxicity against human SK-MEL-2 cells after 48 hrs by SRB assay; type: functional; details: SK-MEL-2, 48 h; how it was run: as §1
[5] = Cytotoxicity against human UO31 cells after 48 hrs by SRB assay; type: functional; details: UO-31, 48 h; how it was run: as §2
[6] = Cytotoxicity against human HCC2998 cells after 48 hrs by SRB assay; type: functional; details: HCC 2998, 48 h; how it was run: as §1
786-0 = test: Cytotoxicity against human 786-0 cells after 48 hrs by SRB assay; type: functional; details: 786-0, 48 h; how it was run: as §1
NCI-H23 = test: Cytotoxicity against human NCI-H23 cells after 48 hrs by SRB assay; type: functional; details: NCI-H23, 48 h; how it was run: as §1
[7] = Cytotoxicity against human HCT116 cells after 48 hrs by SRB assay; type: functional; details: HCT-116, 48 h; how it was run: as §1
[8] = Cytotoxicity against human OVCAR4 cells after 48 hrs by SRB assay; type: functional; details: OVCAR-4, 48 h; how it was run: as §1
NCI-H460 = test: Cytotoxicity against human NCI-H460 cells after 48 hrs by SRB assay; type: functional; details: NCI-H460, 48 h; how it was run: as §1
M14 = test: Cytotoxicity against human M14 cells after 48 hrs by SRB assay; type: functional; details: M14, 48 h; how it was run: as §1
[9] = Cytotoxicity against human Hs 578T cells after 48 hrs by SRB assay; type: functional; how it was run: as §1
ACHN = test: Cytotoxicity against human ACHN cells after 48 hrs by SRB assay; type: functional; how it was run: as §1
[10] = Cytotoxicity against human UACC257 cells after 48 hrs by SRB assay; type: functional; details: UACC-257, 48 h; how it was run: as §2
[11] = Cytotoxicity against human BT549 cells after 48 hrs by SRB assay; type: functional; details: BT-549, 48 h; how it was run: as §1
[12] = Cytotoxicity against human SF268 cells after 48 hrs by SRB assay; type: functional; details: SF-268, 48 h; how it was run: as §1
A498 = test: Cytotoxicity against human A498 cells after 48 hrs by SRB assay; type: functional; details: A498, 48 h; how it was run: as §1
MDA-MB-231 = test: Cytotoxicity against human MDA-MB-231 cells after 48 hrs by SRB assay; type: functional; details: MDA-MB-231, 48 h; how it was run: as §1
SK-MEL-5 = test: Cytotoxicity against human SK-MEL-5 cells after 48 hrs by SRB assay; type: functional; details: SK-MEL-5, 48 h; how it was run: as §1
[13] = Cytotoxicity against human UACC62 cells after 48 hrs by SRB assay; type: functional; details: UACC-62, 48 h; how it was run: as §2
T47D = test: Cytotoxicity against human T47D cells after 48 hrs by SRB assay; type: functional; how it was run: as §2
[14] = Cytotoxicity against human SNB19 cells after 48 hrs by SRB assay; type: functional; details: SNB-19, 48 h; how it was run: as §1
MDA-MB-468 = test: Cytotoxicity against human MDA-MB-468 cells after 48 hrs by SRB assay; type: functional; details: MDA-MB-468, 48 h; how it was run: as §1
[15] = Cytotoxicity against human MOLT4 cells after 48 hrs by SRB assay; type: functional; details: MOLT-4, 48 h; how it was run: as §1
[16] = Cytotoxicity against human OVCAR8 cells after 48 hrs by SRB assay; type: functional; details: OVCAR-8, 48 h; how it was run: as §1
[17] = Cytotoxicity against human Caki1 cells after 48 hrs by SRB assay; type: functional; details: CAKI-1, 48 h; how it was run: as §1
KM12 = test: Cytotoxicity against human KM12 cells after 48 hrs by SRB assay; type: functional; details: KM12, 48 h; how it was run: as §1
MCF7 = test: Cytotoxicity against human MCF7 cells after 48 hrs by SRB assay; type: functional; details: MCF7, 48 h; how it was run: as §1
Tubulin = Tubulin (Sus scrofa, UniProt P02554+P02550); test: Inhibition of porcine brain tubulin polymerization by spectrophotometric analysis
How it was run: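 Tubulin at 4 mg/mL in cold 80 mM PIPES pH 6.9 with 2 mM MgCl2, 0.5 mM EGTA, GTP and 10% glycerol. Compound (added as 10x stock in 50% DMSO) or DMSO was preincubated 2 min at 37 °C in a prewarmed plate. Cold tubulin was then added, and polymerization at 37 °C was followed by A340 over time. Dose-response, mean ± s.d., n=3.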

[18] = Cytotoxicity against human OVCAR3 cells after 48 hrs by SRB assay; type: functional; details: OVCAR-3, 48 h; how it was run: as §1
[19] = Cytotoxicity against human HCT15 cells after 48 hrs by SRB assay; type: functional; details: HCT-15, 48 h; how it was run: as §1
[20] = Cytotoxicity against human SNB75 cells after 48 hrs by SRB assay; type: functional; details: SNB-75, 48 h; how it was run: as §1
[21] = Cytotoxicity against human SF539 cells after 48 hrs by SRB assay; type: functional; details: SF-539, 48 h; how it was run: as §1
[22] = Cytotoxicity against human SF295 cells after 48 hrs by SRB assay; type: functional; details: SF-295, 48 h; how it was run: as §1
[23] = Cytotoxicity against human LOXIMVI cells after 48 hrs by SRB assay; type: functional; details: LOX IMVI; how it was run: as §1
[24] = Cytotoxicity against human NCI-ADR-RES cells after 48 hrs by SRB assay; type: functional; how it was run: as §1
NCI-H226 = test: Cytotoxicity against human NCI-H226 cells after 48 hrs by SRB assay; type: functional; details: NCI-H226, 48 h; how it was run: as §1
[25] = Cytotoxicity against human RXF393 cells after 48 hrs by SRB assay; type: functional; details: RXF 393, 48 h; how it was run: as §1
A549 = test: Cytotoxicity against human A549 cells after 48 hrs by SRB assay; type: functional; details: A549, 48 h; how it was run: as §1
[26] = Cytotoxicity against human OVCAR5 cells after 48 hrs by SRB assay; type: functional; details: OVCAR-5, 48 h; how it was run: as §1
SN12C = test: Cytotoxicity against human SN12C cells after 48 hrs by SRB assay; type: functional; how it was run: as §1
[27] = Cytotoxicity against human TK10 cells after 48 hrs by SRB assay; type: functional; details: TK-10, 48 h; how it was run: as §2
[28] = Cytotoxicity against human SW620 cells after 48 hrs by SRB assay; type: functional; details: SW-620, 48 h; how it was run: as §1
[29] = Cytotoxicity against human SKOV3 cells after 48 hrs by SRB assay; type: functional; details: SK-OV-3, 48 h; how it was run: as §1
[30] = Cytotoxicity against human RPMI8226 cells after 48 hrs by SRB assay; type: functional; details: RPMI-8226, 48 h; how it was run: as §1

SMILES: COc1cc(-c2n[nH]nc2-c2c[nH]c3ccccc23)cc(OC)c1OC
- GI50 (SR): 90 nM
- GI50 [1]: 90 nM
- GI50 (U-251): 59 nM
- GI50 (MDA-MB-435): 14 nM
- GI50 (SK-MEL-28): 112 nM
- GI50 [2]: 44 nM
- GI50 [3]: 34 nM
- GI50 (CCRF-CEM): 48 nM
- GI50 (HT-29): 33 nM
- GI50 [4]: 46 nM
- GI50 (K562): 53 nM
- GI50 (NCI-H522): 21 nM
- GI50 (SK-MEL-2): 30 nM
- GI50 [5]: 87 nM
- GI50 [6]: 440 nM
- GI50 (786-0): 35 nM
- GI50 (NCI-H23): 270 nM
- GI50 [7]: 41 nM
- GI50 [8]: 1160 nM
- GI50 (NCI-H460): 42 nM
- GI50 (M14): 36 nM
- GI50 [9]: 42 nM
- GI50 (ACHN): 43 nM
- GI50 [10]: 13900 nM
- GI50 [11]: 28 nM
- GI50 [12]: 71 nM
- GI50 (A498): 35 nM
- GI50 (MDA-MB-231): 89 nM
- GI50 (SK-MEL-5): 43 nM
- GI50 [13]: 43 nM
- GI50 (T47D): 48 nM
- GI50 [14]: 61 nM
- GI50 (MDA-MB-468): 42 nM
- GI50 [15]: 160 nM
- GI50 [16]: 1160 nM
- GI50 [17]: 44 nM
- GI50 (KM12): 45 nM
- GI50 (MCF7): 29 nM
- IC50 (Tubulin): 18500 nM
- GI50 [18]: 33 nM
- GI50 [19]: 35 nM
- GI50 [20]: 30 nM
- GI50 [21]: 31 nM
- GI50 [22]: 32 nM
- GI50 [23]: 71 nM
- GI50 [24]: 34 nM
- GI50 (NCI-H226): 390 nM
- GI50 [25]: 164 nM
- GI50 (A549): 90 nM
- GI50 [26]: 381 nM
- GI50 (SN12C): 1390 nM
- GI50 [27]: 1390 nM
- GI50 [28]: 43 nM
- GI50 [29]: 42 nM
- GI50 [30]: 90 nM
